In ChEMBL document CHEMBL1159071, “Discovery of 4-(5-methyloxazolo[4,5-b]pyridin-2-yl)-1,4-diazabicyclo[3.2.2]nonane (CP-810,123), a novel alpha 7 nicotinic acetylcholine receptor agonist for the treatment of cognitive disorders in schizophrenia: synthesis, SAR development, and in vivo efficacy in cognition models” (J Med Chem, 2010):
Active and inactive are the calls of the source. The calls are words filed in the database; no cut-off is given here.

Columns and labels:
[1] = Lipophilicity, log D at pH 7.4; assay type: physicochemical; conditions: buffer
[2] = target: T1, 5-hydroxytryptamine receptor 3A (Mus musculus, UniProt P23979); assay: Displacement of [3H]LY278584 from mouse 5HT3 receptor expressed in HEK293 cells; assay type: cell-based
T1 sequence (P23979 whole entry): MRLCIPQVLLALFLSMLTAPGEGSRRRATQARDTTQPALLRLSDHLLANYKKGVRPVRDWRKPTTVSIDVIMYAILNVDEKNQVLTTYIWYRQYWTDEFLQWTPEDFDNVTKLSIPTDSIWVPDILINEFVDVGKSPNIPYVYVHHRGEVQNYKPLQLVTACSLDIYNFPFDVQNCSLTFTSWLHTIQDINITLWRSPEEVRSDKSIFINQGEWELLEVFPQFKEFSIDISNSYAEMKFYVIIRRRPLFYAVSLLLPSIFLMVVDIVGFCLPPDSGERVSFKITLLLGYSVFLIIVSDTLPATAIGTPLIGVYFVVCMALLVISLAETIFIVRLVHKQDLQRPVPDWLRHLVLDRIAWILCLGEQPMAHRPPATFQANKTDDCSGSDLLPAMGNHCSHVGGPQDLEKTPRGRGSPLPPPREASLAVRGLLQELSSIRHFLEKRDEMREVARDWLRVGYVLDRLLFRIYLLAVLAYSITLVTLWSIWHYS
Outline: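 Mouse 5-HT3A in HEK293 cell homogenate, 20 mM Tris-HCl pH 7.4 with 154 mM NaCl. [3H]LY278584 1 nM final; nonspecific binding with 10 μM ICS205-930; 60 min at 37 °C, then filtration onto PEI-soaked GF/B. Ki by Cheng-Prusoff; mean of three six-point curves in triplicate in one assay; tropisetron standard.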

[3] = Oral bioavailability in rat; assay type: ADME, organism-based; conditions: in vivo
[4] = target: Neuronal acetylcholine receptor subunit alpha-7 (Rattus norvegicus) (UniProt Q05941); assay: Ex vivo receptor binding at alpha7 nicotinic acetylcholine receptor in rat hippocampal brain after 30 mins by [125I]alpha-bungarotoxin binding assay; assay type: tissue-based; conditions: Hippocampus
Outline: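 Rats dosed sc with compound or vehicle, 3 per dose group; hippocampus taken 30 min later and homogenized in HEPES buffer pH 7.5. Homogenate incubated 2 h at 37 °C with 0.4 nM [125I]α-bungarotoxin. Nonspecific binding with 1 μM methyllycaconitine; filtration onto GF/B. Occupancy-versus-dose ED50 derived.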

Rattus norvegicus [5] = assay: Cognitive enhancement in Sprague-Dawley rat assessed as reversal of amphetamine-induced auditory sensory gating deficit at 0.03 mg/kg, sc; assay type: functional, organism-based; design: dose 0.03 mg/kg
Outline: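 Male Sprague-Dawley rats (250-300 g) under chloral hydrate (400 mg/kg ip), femoral vein cannulated. CA3 hippocampal field potential recorded; auditory-evoked responses averaged over 50 stimulus pairs at 10 s interstimulus interval. Gating disrupted by d-amphetamine 1 mg/kg iv; compound sc. Read-out is reversal of the amphetamine deficit; PBS vehicle; two-tailed paired t-test.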

[6] = target: Neuronal acetylcholine receptor; alpha4/beta2 (Rattus norvegicus, UniProt P09483+P12390); assay: Displacement of [3H]nicotine from alpha4beta2 nAChR in rat brain homogenate; assay type: tissue-based
Outline: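 Rat brain homogenate membranes; [3H]nicotine used as radioligand. Ki taken as the average of a six-point dose-response curve run in triplicate.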

[7] = target: T2, Muscarinic acetylcholine receptor M4 (Homo sapiens, UniProt P08173); assay: Inhibition of muscarinic M4 receptor
T2 sequence (P08173 whole entry): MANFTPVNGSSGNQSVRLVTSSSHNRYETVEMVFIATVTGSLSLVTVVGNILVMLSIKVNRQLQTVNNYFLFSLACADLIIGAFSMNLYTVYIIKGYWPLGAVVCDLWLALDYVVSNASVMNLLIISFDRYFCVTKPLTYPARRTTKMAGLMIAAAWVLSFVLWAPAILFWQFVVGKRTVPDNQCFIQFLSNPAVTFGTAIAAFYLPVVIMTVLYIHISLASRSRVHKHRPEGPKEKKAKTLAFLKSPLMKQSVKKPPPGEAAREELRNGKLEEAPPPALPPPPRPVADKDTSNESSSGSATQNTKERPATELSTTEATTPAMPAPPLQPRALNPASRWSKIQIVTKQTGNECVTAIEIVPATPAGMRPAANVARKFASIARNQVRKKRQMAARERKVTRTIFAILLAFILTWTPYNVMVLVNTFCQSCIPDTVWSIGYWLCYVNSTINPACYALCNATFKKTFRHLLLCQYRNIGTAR

[8] = target: T3, 5-hydroxytryptamine receptor 3A (Homo sapiens, UniProt P46098); assay: […] at human 5HT3 receptor expressed in human skin epithelial cells assessed as stimulation of calcium flux by FLIPR assay; assay type: functional, cell-based, Epithelial cell
T3 sequence (P46098 whole entry): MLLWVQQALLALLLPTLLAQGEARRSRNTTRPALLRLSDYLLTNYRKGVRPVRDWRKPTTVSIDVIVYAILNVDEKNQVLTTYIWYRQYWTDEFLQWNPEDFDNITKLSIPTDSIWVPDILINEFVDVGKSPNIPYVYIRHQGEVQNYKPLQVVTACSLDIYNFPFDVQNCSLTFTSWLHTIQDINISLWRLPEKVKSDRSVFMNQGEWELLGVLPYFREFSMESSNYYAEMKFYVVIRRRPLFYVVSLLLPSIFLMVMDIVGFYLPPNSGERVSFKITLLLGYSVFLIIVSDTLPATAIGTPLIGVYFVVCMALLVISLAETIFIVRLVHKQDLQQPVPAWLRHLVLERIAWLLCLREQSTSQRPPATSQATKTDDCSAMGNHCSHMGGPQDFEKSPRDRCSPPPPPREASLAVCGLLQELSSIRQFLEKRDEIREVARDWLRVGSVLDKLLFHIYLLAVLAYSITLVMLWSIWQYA
Outline: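 Human 5-HT3A stably in human skin epithelial cells, plated 15 000 cells/well 2 days ahead; loaded 1 h at 37 °C with Fluo-4 (8 μM final), washed into HBSS with 20 mM Tris-HEPES, 1 μM atropine, 4 mM Ca2+, pH 7.4. Compound added 2 min, then 5-HT challenge (250 nM final) 2 min; FLIPR calcium read.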

[9] = target: Neuronal acetylcholine receptor subunit alpha-7 (Rattus norvegicus, UniProt Q05941); assay: Displacement of [125I]BTX from rat alpha7 nicotinic acetylcholine receptor expressed in GH4C1 cells; assay type: cell-based, GH4-C1
Outline: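 GH4C1 membranes (20 mM HEPES, 118 mM NaCl, 4.5 mM KCl, 2.5 mM CaCl2, 1.2 mM MgSO4, pH 7.5) incubated 2 h at 37 °C with [125I]α-bungarotoxin 0.4 nM final. Nonspecific binding with 1 μM methyllycaconitine; filtration onto PEI-treated GF/B filters. Ki = IC50/(1+[L]/KD); six-point curves in triplicate; geometric mean with 95% CI.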

Rattus norvegicus [10] = assay: Cognitive enhancement in Sprague-Dawley rat assessed as improvement of scopolamine-impaired performance at 1 mg/kg, sc administered 30 mins before scopolamine challenge by novel object recognition assay; assay type: functional, organism-based; design: dose 1 mg/kg
Outline: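 Rats habituated to the arena 3 min on day 1. Next day, 10-15 per group dosed sc with vehicle or compound, then 30 min later vehicle or (-)-scopolamine 0.2 mg/kg sc. After 30 min more, two identical objects shown 3 min; 2.5 h later one novel and one familiar object for 3 min. Exploration time per object, mean ± SEM.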

Chain of Neuronal acetylcholine receptor subunit alpha-7 (Q05941 whole entry): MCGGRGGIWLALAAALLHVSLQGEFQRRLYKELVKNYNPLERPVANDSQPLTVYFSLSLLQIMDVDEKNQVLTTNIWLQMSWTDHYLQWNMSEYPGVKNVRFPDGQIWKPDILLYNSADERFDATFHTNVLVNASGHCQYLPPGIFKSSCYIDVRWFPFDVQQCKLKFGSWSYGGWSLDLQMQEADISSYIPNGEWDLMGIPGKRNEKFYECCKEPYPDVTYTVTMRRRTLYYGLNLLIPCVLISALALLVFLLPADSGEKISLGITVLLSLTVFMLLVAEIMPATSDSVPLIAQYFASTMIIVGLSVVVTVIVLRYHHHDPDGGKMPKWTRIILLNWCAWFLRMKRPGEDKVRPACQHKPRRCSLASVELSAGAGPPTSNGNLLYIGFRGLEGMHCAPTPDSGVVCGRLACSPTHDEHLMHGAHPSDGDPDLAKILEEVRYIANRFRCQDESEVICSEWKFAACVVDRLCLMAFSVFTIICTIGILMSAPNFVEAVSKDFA
Chain of Neuronal acetylcholine receptor subunit alpha-7 (Rattus norvegicus) (Q05941 whole entry): as above
Chain of Neuronal acetylcholine receptor; alpha4/beta2 (P09483 whole entry): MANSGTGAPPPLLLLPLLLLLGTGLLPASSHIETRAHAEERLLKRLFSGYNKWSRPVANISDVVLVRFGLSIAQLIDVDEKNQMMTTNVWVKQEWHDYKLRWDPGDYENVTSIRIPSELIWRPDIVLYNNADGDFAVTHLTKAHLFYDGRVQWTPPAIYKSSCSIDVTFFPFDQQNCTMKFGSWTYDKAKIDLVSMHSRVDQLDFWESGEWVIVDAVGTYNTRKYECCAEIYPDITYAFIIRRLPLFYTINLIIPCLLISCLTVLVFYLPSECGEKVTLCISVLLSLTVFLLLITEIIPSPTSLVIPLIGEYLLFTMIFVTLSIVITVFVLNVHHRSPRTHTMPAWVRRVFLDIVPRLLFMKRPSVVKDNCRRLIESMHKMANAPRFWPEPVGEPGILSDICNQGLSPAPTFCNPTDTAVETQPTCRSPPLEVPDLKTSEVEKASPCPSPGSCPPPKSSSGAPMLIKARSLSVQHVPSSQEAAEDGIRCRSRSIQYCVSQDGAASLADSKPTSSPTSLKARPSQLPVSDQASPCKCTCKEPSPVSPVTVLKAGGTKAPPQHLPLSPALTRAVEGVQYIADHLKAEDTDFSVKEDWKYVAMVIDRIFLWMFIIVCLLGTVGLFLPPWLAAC
Chain of Neuronal acetylcholine receptor; alpha4/beta2 (P12390 whole entry): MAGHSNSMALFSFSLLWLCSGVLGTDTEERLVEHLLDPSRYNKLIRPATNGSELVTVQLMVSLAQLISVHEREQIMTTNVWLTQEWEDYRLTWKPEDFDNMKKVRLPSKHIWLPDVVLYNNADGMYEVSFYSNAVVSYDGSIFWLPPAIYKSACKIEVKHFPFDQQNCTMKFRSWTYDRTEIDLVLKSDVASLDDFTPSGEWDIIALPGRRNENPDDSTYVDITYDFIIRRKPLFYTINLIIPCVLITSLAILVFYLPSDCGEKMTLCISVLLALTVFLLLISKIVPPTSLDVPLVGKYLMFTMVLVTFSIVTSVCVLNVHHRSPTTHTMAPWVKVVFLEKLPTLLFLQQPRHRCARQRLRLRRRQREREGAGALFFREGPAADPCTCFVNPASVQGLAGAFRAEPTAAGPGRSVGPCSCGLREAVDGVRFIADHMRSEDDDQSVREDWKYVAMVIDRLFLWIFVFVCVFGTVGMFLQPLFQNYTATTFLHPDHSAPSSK

Which results are given for Cc1ccc2oc(N3CCN4CCC3CC4)nc2n1?
logD [1]: 0.36; Ki [2]: 269 nM; bioavailability [3]: 73%; ED50 [4]: 0.34 mg/kg; Activity (Rattus norvegicus [5]): Active; Ki [6]: 1350 nM; Ki [7]: 3000 nM; IC50 [8]: 5 nM; Ki [9]: 13.5 nM; Activity (Rattus norvegicus [10]): Active
